Data reported in ChEMBL document CHEMBL3856271, “Bis-Michael Acceptors as Novel Probes to Study the Keap1/Nrf2/ARE Pathway” (J Med Chem, 2016).

Legend:
Format in all cases: cell-based
[1] = Toxicity in HEK293T cells assessed as mortality at 100 uM after 24 hrs LDH assay relative to control; conditions: human, hek-293t
Outline: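 HEK 293T cells cultured in complete DMEM (10% FBS, antibiotics, sodium pyruvate, nonessential amino acids, 2 mM L-glutamine) at 37 °C, 5% CO2. Treated with increasing concentrations of Keap1 ligands for 24 h. Supernatants collected, cells lysed in 1% Triton, and LDH activity measured with buffer containing L(+)-lactic acid and NAD. Mortality reported when over 5%.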

[2] = target: T1, Keap1/Nrf2 (Homo sapiens) (UniProt Q16236+Q14145); assay: Inhibition of Keap1-Nrf2 interaction in HEK293T cells assessed as induction of ARE-luciferase gene expression at 100 uM after 24 hrs relative to control; conditions: HEK-293T
Outline: (§1)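 HEK 293T cells (1 × 105) plated the day before transfection, transiently transfected with 0.1 μg ARE-luc (Nrf2 response element) plasmid by FuGENE6; next day treated with compounds (range 0–100 μM) or sulforaphane 10 μM as positive control for 24 h. Lysates read for luciferase activity; expressed as fold-induction. Cells grown in complete DMEM with 10% FBS, 37 °C, 5% CO2.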

[3] = target: T1, Keap1/Nrf2 (Homo sapiens); assay: Inhibition of Keap1-Nrf2 interaction in HEK293T cells assessed as induction of ARE-luciferase gene expression at 1 uM after 24 hrs relative to control; conditions: HEK-293T; outline: as §1
[4] = target: T1, Keap1/Nrf2 (Homo sapiens); assay: Inhibition of Keap1-Nrf2 interaction in HEK293T cells assessed as induction of ARE-luciferase gene expression at 20 uM after 24 hrs relative to control; conditions: HEK-293T; outline: as §1

T1 sequence (Q14145 whole entry, looked up): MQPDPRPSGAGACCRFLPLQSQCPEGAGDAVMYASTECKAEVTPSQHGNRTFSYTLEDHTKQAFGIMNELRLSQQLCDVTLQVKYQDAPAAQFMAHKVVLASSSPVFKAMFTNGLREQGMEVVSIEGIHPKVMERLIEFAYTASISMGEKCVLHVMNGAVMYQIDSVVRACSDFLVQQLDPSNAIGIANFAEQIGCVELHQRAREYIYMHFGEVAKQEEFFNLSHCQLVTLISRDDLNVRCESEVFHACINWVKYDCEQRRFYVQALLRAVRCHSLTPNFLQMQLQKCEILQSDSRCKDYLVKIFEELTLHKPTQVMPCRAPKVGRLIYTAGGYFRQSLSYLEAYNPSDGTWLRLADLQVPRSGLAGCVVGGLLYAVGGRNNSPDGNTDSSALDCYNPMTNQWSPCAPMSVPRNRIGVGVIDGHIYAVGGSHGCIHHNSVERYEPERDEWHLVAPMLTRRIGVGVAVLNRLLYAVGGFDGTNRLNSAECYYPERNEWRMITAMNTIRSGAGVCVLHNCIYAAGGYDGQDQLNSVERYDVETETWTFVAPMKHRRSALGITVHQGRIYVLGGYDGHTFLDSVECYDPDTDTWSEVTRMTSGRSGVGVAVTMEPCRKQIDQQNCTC
T1 sequence (Q16236 whole entry, looked up): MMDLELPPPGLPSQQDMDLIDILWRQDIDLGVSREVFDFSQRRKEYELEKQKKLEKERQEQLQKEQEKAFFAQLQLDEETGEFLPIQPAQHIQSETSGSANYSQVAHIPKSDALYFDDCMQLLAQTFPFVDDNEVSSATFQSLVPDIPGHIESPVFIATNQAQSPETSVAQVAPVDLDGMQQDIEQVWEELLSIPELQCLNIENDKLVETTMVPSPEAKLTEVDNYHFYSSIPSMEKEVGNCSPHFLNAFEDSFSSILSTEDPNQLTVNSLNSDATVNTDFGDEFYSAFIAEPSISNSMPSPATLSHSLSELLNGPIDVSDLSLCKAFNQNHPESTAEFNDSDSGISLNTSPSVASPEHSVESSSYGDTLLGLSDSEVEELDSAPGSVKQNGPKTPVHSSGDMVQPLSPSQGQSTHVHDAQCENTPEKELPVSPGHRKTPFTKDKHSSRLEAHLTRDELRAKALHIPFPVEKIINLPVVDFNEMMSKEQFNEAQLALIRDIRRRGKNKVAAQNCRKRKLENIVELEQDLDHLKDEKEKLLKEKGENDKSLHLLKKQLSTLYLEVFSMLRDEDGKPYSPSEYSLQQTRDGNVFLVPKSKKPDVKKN

SMILES	Activity [1]	fold change (FC) [2]	fold change (FC) [3]	fold change (FC) [4]	mortality [1] [%]
CCCCCCC1CC2(C=C(C(=O)OC)C1=O)OCCO2 (stereo not drawn)	Non-Toxic	20.2	1.4	2.19	
COC(=O)C1=CC2(CC(CCCC3CC4(C=C(C(=O)OC)C3=O)OCCO4)C1=O)OCCO2 (stereo not drawn)		30.9	1	1.05	9
C=CCOC(=O)C1=CC(C)(C)CCC1=O		94.8	1.39	4.36	17
COC(=O)C1=CC(C)(C)CC(CCCCC2CC(C)(C)C=C(C(=O)OC)C2=O)C1=O (stereo not drawn)			8.23		
COC(=O)C1=CC2(CC(CC3CC4(C=C(C(=O)OC)C3=O)OCCO4)C1=O)OCCO2 (stereo not drawn)		15.9	0.94	2.76	12
C#CCC1CC(C)(C)C=C(C(=O)OC)C1=O (stereo not drawn)		34.2	1.14	1.48	7
COC(=O)C1=CC2(CC(C)C1=O)OCCO2 (stereo not drawn)	Non-Toxic		0.98	2.49	
COC(=O)C1=CC(C)(C)CCC1=O	Non-Toxic	50.6	1.36	6.46	
COC(=O)C1=CC(C)(C)C=CC1=O		10.3	1.35	3.39	
C=CCC1CC(C)(C)C=C(C(=O)OC)C1=O (stereo not drawn)	Non-Toxic	25.3	1.34	2.05	
COC(=O)C1=CC(C)(C)CC(CC(C)=O)C1=O (stereo not drawn)		8.71	0.49	2.2	
COC(=O)C1(C)CC(C)(C)C=CC1=O (stereo not drawn)		4.56	1.47	2.43	
COC(=O)C1=CC(C)(C)CC(CCCC2CC(C)(C)C=C(C(=O)OC)C2=O)C1=O (stereo not drawn)			4.71	248	
COC(=O)C1=CC(C)(C)CC(C)C1=O (stereo not drawn)	Non-Toxic	4.6	1.17	2.75	
COC(=O)C1=CC(C)(C)CC(C/C=C/CC2CC(C)(C)C=C(C(=O)OC)C2=O)C1=O (stereo not drawn)			15.2		
COC(=O)CCC1CC(C)(C)C=C(C(=O)OC)C1=O (stereo not drawn)		5.96	0.68	1.24	

SMILES	Activity [1]	fold change (FC) [2]	fold change (FC) [3]	fold change (FC) [4]	mortality [1] [%]
CC1(C)C=C(CO)C(=O)CC1		1.46	0.72	0.77	
CCCCCCC1CC(C)(C)C=C(C(=O)OC)C1=O (stereo not drawn)	Non-Toxic	64.7	1.15	2	
CC1(C)C=C(C(=O)OC(C)(C)C)C(=O)CC1		106	1.05	3.89	16
CC1(C)C=C(I)C(=O)CC1		17.4	1.22	1.16	
CC1(C)C=C(COC(=O)C2=CC(C)(C)CCC2=O)C(=O)CC1		121	2.02	3.78	15
CC1(C)C=C(Cl)C(=O)CC1		43.4	1.33	4.42	
COC(=O)C1=CC(C)(C)CC(Cc2ccccc2)C1=O (stereo not drawn)	Non-Toxic	48.5	0.95	0.92	
COC(=O)C1=CC(C)(C)CC(CC#CCC2CC(C)(C)C=C(C(=O)OC)C2=O)C1=O (stereo not drawn)			52.5		
COC(=O)C1=CC(C)(C)CC(CC(F)(F)F)C1=O (stereo not drawn)		17.9	0.54	1.54	11
COC(=O)C1=CC(C)(C)CC(CC2CC(C)(C)C=C(C(=O)OC)C2=O)C1=O (stereo not drawn)		101	4.49	3.6	24
CC1(C)C=C(COC(=O)C2CC(C)(C)CCC2=O)C(=O)CC1 (stereo not drawn)		4.02	2.98	3.79	
COC(=O)C1=CC(C)(C)CC(CC(=O)OC(C)(C)C)C1=O (stereo not drawn)		1.75	0.65	2	
COC(=O)C1=CC(C)(C)CCC1O (stereo not drawn)		1.29	1	1.85	
COC(=O)C1=CC(C)(C)CC(CC#N)C1=O (stereo not drawn)		17.1	1.03	2.22	
CC1(C)C=C(C(=O)O)C(=O)CC1		29.6	2	3.11	
COC(=O)C1CC(C)(C)C=CC1=O (stereo not drawn)		41.9	1.05	3.2	
